In ChEMBL document CHEMBL3804783, “Identification of a Small Molecule Cyclophilin D Inhibitor for Rescuing Aβ-Mediated Mitochondrial Dysfunction” (ACS Med Chem Lett, 2016):

Experiments:
SK-N-SH [1] = assay: Cytotoxicty against human SK-N-SH cells at 5 to 100 uM after 48 hrs by MTT assay; assay type: cell-based
Outline: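 SK-N-SH cells exposed at 37 °C for 48 h to 0, 5, 10, 25, 50 or 100 μM inhibitor diluted in culture medium, with vehicle as 0. Survival and toxicity read by MTT reduction.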

[2] = Effect on mouse brain cortical mitochondrial swelling at 10 to 100 uM incubated for 5 mins by spectrophotometric analysis; assay type: ADME, Mitochondria
Outline: (§1)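 Cortical mitochondria isolated from mice (100 μg) kept on ice for 5 min with or without inhibitor. Swelling then triggered by adding 200 μM Ca2+ to the reaction buffer and compared with vehicle-treated mitochondria.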

SK-N-SH [3] = assay: Effect on ATP level in human SK-N-SH cells at 10 to 20 uM after 48 hrs by bioluminescence analysis; assay type: ADME, cell-based
Outline: (§2)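 SK-N-SH cells given 5 μM oligomeric Aβ1–42 together with 10 or 20 μM inhibitor, 1 μM CsA, or vehicle. Controls were Aβ alone and cells without Aβ. After 48 h, ATP level or CcO enzymatic activity measured in cell lysates.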

[4] = target: Peptidyl-prolyl cis-trans isomerase F, mitochondrial (Mus musculus) (UniProt Q99KR7); assay: Inhibition of cyclophilin D in mouse brain cortical mitochondria assessed as suppression of calcium-induced mitochondrial swelling incubated for 5 mins by spectrophotometric analysis; outline: as §1
Peptidyl-prolyl cis-trans isomerase F, mitochondrial (Mus musculus), sequence (Q99KR7 whole entry): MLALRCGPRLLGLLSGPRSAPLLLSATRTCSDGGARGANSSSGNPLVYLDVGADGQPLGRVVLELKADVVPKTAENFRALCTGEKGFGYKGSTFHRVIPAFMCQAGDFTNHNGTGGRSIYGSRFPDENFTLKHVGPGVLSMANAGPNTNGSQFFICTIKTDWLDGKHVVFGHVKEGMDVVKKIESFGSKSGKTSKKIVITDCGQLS

SK-N-SH [5] = assay: Effect on cytochrome c oxidase activity in human SK-N-SH cells at 10 to 20 uM after 48 hrs by spectrophotometrical analysis; assay type: ADME, cell-based; outline: as §2

inhibition [4]: Dose-dependent effect
Compound: Cc1nc(-c2ccc(OCC(C)C)c(C#N)c2)sc1C(=O)Nc1ccc(S(N)(=O)=O)cc1
Activity (SK-N-SH [1]): Non-toxic
Activity [2]: Non-toxic
Activity (SK-N-SH [3]): Non-toxic
Activity (SK-N-SH [5]): Non-toxic
